Measured values collected from several papers.
Lines come from different studies, so protocols differ.
Target: Microtubule-associated serine/threonine-protein kinase 1 (MAST1, Homo sapiens, UniProt Q9Y2H9)

SMILES	assay	setting	remaining binding
CS(=O)(=O)N1CCCC(NC(=O)[C@H](CCC2CCCCC2)NC(=O)c2ccc(CNc3ncnc4c3nnn4-c3ccccc3)cc2)C1 (stereo partly drawn)	cell-free assay, competition with immobilised ligand	0.1 µM	100%
C=CC(=O)N1CCC(C(=O)NCC(=O)N2CCN(c3nc(-c4cnc(N)nc4C(F)F)nc(N4CCOCC4)n3)CC2)CC1	binding, competition with immobilised ligand	1 µM	100%
CCN1CCN(Cc2ccc(C(=O)Nc3ccc(C)c(Oc4ccc5c(c4)CC(=O)N5)c3)cc2C(F)(F)F)CC1	binding, competition with immobilised ligand	1 µM	100%
Cc1cnn2ncc(-c3ccnc(N(C)C)n3)c2c1	binding	1 µM	100%
O=C(NCCCN1CCOCC1)c1ccc(Nc2nccc(-c3cc4ccccc4s3)n2)cc1	binding, competition with immobilised ligand	1 µM	78%
O=C(NCC1CCOCC1)c1n[nH]cc1NC(=O)c1c(F)cccc1F	binding, competition with immobilised ligand	1 µM	51%
c1cnn2ncc(-c3ccnc(N4CCC45COC5)n3)c2c1	binding	1 µM	55%
COc1ccc2cc(OCC3(C(=O)O)CN(C(=O)c4ccc(F)cc4)C3)ccc2c1	cell-free assay, competition with immobilised ligand	1 µM	100%
CNC(=O)[C@@H]1CC[C@@H](n2c(-c3ccc4cnccc4c3)nc3ccc(C(=O)NCc4cccc(C(N)=O)c4)cc32)C1	binding, competition with immobilised ligand	1 µM	100%
C[C@@H](c1ccc(-n2cnc3c(N)ncnc32)cc1)N1CCc2nn(C)c(Cc3ccccc3)c2C1=O	binding, competition with immobilised ligand	0.1 µM	40%
O=C(c1ccc(Nc2ncc(Cl)c(-c3cc4ccccc4s3)n2)cc1)N1CCC(N2CCCC2)CC1	binding, competition with immobilised ligand	1 µM	52%
COc1ncc2cc3ccccc3nc2c1C#N	cell-free assay, competition with immobilised ligand	5 µM	98%
F[C@@H]1CCN(c2nccc(-c3cnn4ncccc34)n2)C1	binding	1 µM	100%
Cc1cc(-n2nc(Cc3cc(F)cc(C(F)(F)F)c3)nc2C)ccc1C(N)=O	cell-free assay, competition with immobilised ligand	1 µM	100%
N[C@@H]1CCN(c2nccc(-c3cnn4ncccc34)n2)C1	binding	1 µM	100%
O=C(Nc1cccnn1)N1CC(C/C=C/c2cncc(Oc3ccc(C(F)(F)F)cn3)n2)C1	cell-free assay, competition with immobilised ligand	1 µM	58%
Cc1cnc(Nc2ccc(C(=O)N3CCC(N4CCCC4)CC3)cc2)nc1-c1cc2ccccc2s1	binding, competition with immobilised ligand	1 µM	55%
CN(C)c1nccc(-c2cnn3ncccc23)n1	binding	1 µM	76%
CCC(=O)N[C@@H]1CC[C@H](C(=O)N(C)c2ccc(-c3nc4ccccc4o3)cc2)C1	cell-free assay, competition with immobilised ligand	1 µM	94%
C[C@H]1CCN(c2nccc(-c3cnn4ncccc34)n2)C1	binding	1 µM	82%
CN([C@@H]1CCc2c(CC(=O)O)c3ccccc3n2C1)S(=O)(=O)c1ccc(F)cc1	cell-free assay, competition with immobilised ligand	1 µM	100%
